Key:
[1] = system: Canis familiaris; test: Diuretic activity was measured after oral administration in conscious water loaded dogs at 20 mg/kg after 1 hr; type: functional, Canis lupus familiaris, Urine
How it was run: (§1)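 Male mongrel dogs (20–25 kg) were given 20 mL/kg tap water by gavage about 15 h before drug, with water ad libitum overnight. On the test day they received 4 mL/kg tap water hourly for 7 h, and the bladder was emptied at each interval. Drug was gavaged in the 4 mL/kg water load after the third urine sample, with Tween 80 added when it was poorly soluble. Urinary Na+ was measured by flame photometry as the mean excretory rate (μequiv/kg) per interval per animal. Each dog was its own control, using the hour before dosing.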

[2] = system: Mus musculus; test: The diuretic activity was measured after oral administration in saline loaded mice at 64 mg/kg after 5 hr; type: functional, Urine
How it was run: (§2)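 Mice were dosed orally with drug in 1% saline at 10 mL/kg, at 4 or 64 mg/kg, alongside a vehicle control. There were 10 mice per group, housed 5 per metabolic cage. Pooled urine was analysed for sodium by flame photometry and expressed as mean mequiv/kg/5 h.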

[3] = system: Mus musculus; test: The diuretic activity was measured after oral administration in saline loaded mice at 4 mg/kg after 5 hr; type: functional, Urine; how it was run: as §2
[4] = system: Canis familiaris; test: The diuretic activity of compound was measured after oral administration in conscious water loaded dogs at 5 mg/kg after 3 hr; Micro equiv of Na+/kg; type: functional, Canis lupus familiaris, Urine; how it was run: as §1
[5] = system: Canis familiaris; test: The diuretic activity of compound was measured after oral administration in conscious water loaded dogs at 5 mg/kg after 2 hr; Micro equiv of Na+/kg; type: functional, Canis lupus familiaris, Urine; how it was run: as §1
[6] = system: Canis familiaris; test: The diuretic activity of compound was measured after oral administration in conscious water loaded dogs at 5 mg/kg after 5h; Micro equiv of Na+/kg; type: functional, Canis lupus familiaris, Urine; how it was run: as §1
[7] = system: Canis familiaris; test: The diuretic activity of compound was measured after oral administration in conscious water loaded dogs at 5 mg/kg after 1 hr; Micro equiv of Na+/kg; type: functional, Canis lupus familiaris, Urine; how it was run: as §1
[8] = system: Canis familiaris; test: The diuretic activity of compound was measured after oral administration in conscious water loaded dogs at 5 mg/kg after 4 hr; Micro equiv of Na+/kg; type: functional, Canis lupus familiaris, Urine; how it was run: as §1
[9] = system: Canis familiaris; test: The diuretic activity of compound was measured after oral administration in conscious water loaded dogs at 5 mg/kg after 7h; Micro equiv of Na+/kg; type: functional, Canis lupus familiaris, Urine; how it was run: as §1

Cc1cccc(-c2noc3c(Cl)c(OCC(=O)O)ccc23)c1C
Oral diuretic activity [1]: 219.9 u equiv of [Na+] kg-1 hr-1
Oral diuretic activity [2]: 0.02 m equiv [Na+] 5hr-1kg-1

Cc1ccc(-c2noc3c(Cl)c(OCC(=O)O)ccc23)o1
Oral diuretic activity [1]: 37.4 u equiv of [Na+] kg-1 hr-1
Oral diuretic activity [2]: 1.5 m equiv [Na+] 5hr-1kg-1
Oral diuretic activity [3]: 0.3 m equiv [Na+] 5hr-1kg-1

O=C(O)COc1ccc2c(-c3ccc(O)cc3F)noc2c1Cl
Oral diuretic activity [1]: 43.5 u equiv of [Na+] kg-1 hr-1
Oral diuretic activity [2]: 0.6 m equiv [Na+] 5hr-1kg-1
Oral diuretic activity [3]: 0.5 m equiv [Na+] 5hr-1kg-1

O=C(O)COc1ccc2c(-c3ccc(Cl)c(Cl)c3)noc2c1Cl
Oral diuretic activity [1]: 101.6 u equiv of [Na+] kg-1 hr-1
Oral diuretic activity [2]: 0.1 m equiv [Na+] 5hr-1kg-1
Oral diuretic activity [3]: 0.6 m equiv [Na+] 5hr-1kg-1

O=C(O)COc1ccc2c(-c3ccc(Cl)cc3)noc2c1Cl
Oral diuretic activity [1]: 41.2 u equiv of [Na+] kg-1 hr-1
Oral diuretic activity [2]: 0.5 m equiv [Na+] 5hr-1kg-1
Oral diuretic activity [3]: 0.5 m equiv [Na+] 5hr-1kg-1

O=C(O)COc1c(Cl)cc2c(-c3ccccc3F)noc2c1Cl
Oral diuretic activity [1]: 85.7 u equiv of [Na+] kg-1 hr-1
Oral diuretic activity [2]: 0.41 m equiv [Na+] 5hr-1kg-1

CCOC(=O)COc1ccc2c(-c3ccccc3F)noc2c1Cl
Oral diuretic activity [1]: 39.1 u equiv of [Na+] kg-1 hr-1
Oral diuretic activity [2]: 1.48 m equiv [Na+] 5hr-1kg-1

O=C(O)COc1ccc2c(-c3cccs3)noc2c1Cl
Oral diuretic activity [1]: 77.5 u equiv of [Na+] kg-1 hr-1
Oral diuretic activity [2]: 1 m equiv [Na+] 5hr-1kg-1
Oral diuretic activity [3]: 0.4 m equiv [Na+] 5hr-1kg-1

O=C(O)COc1cc(Cl)c2c(-c3ccccc3F)noc2c1
Oral diuretic activity [1]: 82.1 u equiv of [Na+] kg-1 hr-1
Oral diuretic activity [2]: 1.16 m equiv [Na+] 5hr-1kg-1
Oral diuretic activity [3]: 1.59 m equiv [Na+] 5hr-1kg-1

O=C(O)COc1ccc2c(-c3ccc4ccccc4c3)noc2c1Cl
Oral diuretic activity [1]: 53.3 u equiv of [Na+] kg-1 hr-1
Oral diuretic activity [2]: 1.1 m equiv [Na+] 5hr-1kg-1
Oral diuretic activity [3]: 1.2 m equiv [Na+] 5hr-1kg-1

Cc1ccccc1-c1noc2c(Cl)c(OCC(=O)O)ccc12
Oral diuretic activity [1]: 66.9 u equiv of [Na+] kg-1 hr-1
Oral diuretic activity [2]: 1.76 m equiv [Na+] 5hr-1kg-1
Oral diuretic activity [3]: 0.02 m equiv [Na+] 5hr-1kg-1

O=C(O)COc1ccc2c(-c3ccccc3F)noc2c1
Oral diuretic activity [1]: 33.6 u equiv of [Na+] kg-1 hr-1
Oral diuretic activity [2]: 2.89 m equiv [Na+] 5hr-1kg-1

O=C(O)COc1ccc(-c2noc3ccccc23)c(Cl)c1Cl
Oral diuretic activity [1]: 81.6 u equiv of [Na+] kg-1 hr-1
Oral diuretic activity [2]: 1.49 m equiv [Na+] 5hr-1kg-1
Oral diuretic activity [3]: 0.33 m equiv [Na+] 5hr-1kg-1

O=C(O)CSc1ccc2c(-c3ccccc3F)noc2c1Cl
Oral diuretic activity [1]: 328.4 u equiv of [Na+] kg-1 hr-1
Oral diuretic activity [2]: 4.67 m equiv [Na+] 5hr-1kg-1
Oral diuretic activity [3]: 1.37 m equiv [Na+] 5hr-1kg-1

O=C(O)COc1cc2onc(-c3ccccc3F)c2cc1Cl
Oral diuretic activity [1]: 49.8 u equiv of [Na+] kg-1 hr-1
Oral diuretic activity [2]: 0.2 m equiv [Na+] 5hr-1kg-1
Oral diuretic activity [3]: 0.6 m equiv [Na+] 5hr-1kg-1

O=C(O)COc1ccc2c(-c3ccccn3)noc2c1Cl
Oral diuretic activity [1]: 61.2 u equiv of [Na+] kg-1 hr-1
Oral diuretic activity [2]: 1 m equiv [Na+] 5hr-1kg-1
Oral diuretic activity [3]: 0.5 m equiv [Na+] 5hr-1kg-1

O=C(O)COc1ccc2c(-c3ccccc3F)noc2c1I
Oral diuretic activity [1]: 617.3 u equiv of [Na+] kg-1 hr-1
Oral diuretic activity [2]: 3.41 m equiv [Na+] 5hr-1kg-1
Oral diuretic activity [3]: 0.07 m equiv [Na+] 5hr-1kg-1

O=C(O)COc1ccc2c(-c3ccc(F)cc3)noc2c1Cl
Oral diuretic activity [1]: 178.7 u equiv of [Na+] kg-1 hr-1
Oral diuretic activity [2]: 0.4 m equiv [Na+] 5hr-1kg-1
Oral diuretic activity [3]: 0.4 m equiv [Na+] 5hr-1kg-1

O=C(O)COc1ccc2c(-c3ccc(Cl)cc3F)noc2c1Cl
Oral diuretic activity [1]: 156.2 u equiv of [Na+] kg-1 hr-1
Oral diuretic activity [2]: 1.4 m equiv [Na+] 5hr-1kg-1
Oral diuretic activity [3]: 1.8 m equiv [Na+] 5hr-1kg-1

O=C(O)COc1cc2onc(-c3ccccc3F)c2cc1Br
Oral diuretic activity [2]: 0.28 m equiv [Na+] 5hr-1kg-1
Oral diuretic activity [3]: 0.47 m equiv [Na+] 5hr-1kg-1

O=C(O)COc1ccc2c(-c3cccc(F)c3F)noc2c1Cl
Oral diuretic activity [1]: 80 u equiv of [Na+] kg-1 hr-1
Oral diuretic activity [2]: 5.8 m equiv [Na+] 5hr-1kg-1

O=C(O)COc1ccc2c(-c3ccco3)noc2c1Cl
Oral diuretic activity [1]: 199 u equiv of [Na+] kg-1 hr-1
Oral diuretic activity [2]: 0.6 m equiv [Na+] 5hr-1kg-1

O=C(O)COc1ccc2c(-c3ccccc3Cl)noc2c1Cl
Oral diuretic activity [1]: 48.2 u equiv of [Na+] kg-1 hr-1
Oral diuretic activity [2]: 9.1 m equiv [Na+] 5hr-1kg-1
Oral diuretic activity [3]: 0.6 m equiv [Na+] 5hr-1kg-1

O=C(O)COc1ccc2c(-c3ccoc3)noc2c1Cl
Oral diuretic activity [1]: 293 u equiv of [Na+] kg-1 hr-1
Oral diuretic activity [2]: 2.1 m equiv [Na+] 5hr-1kg-1
Oral diuretic activity [3]: 0.6 m equiv [Na+] 5hr-1kg-1

O=C(O)COc1ccc2c(-c3cc(F)ccc3F)noc2c1Cl
Oral diuretic activity [1]: 926.2 u equiv of [Na+] kg-1 hr-1
Oral diuretic activity [2]: 8.3 m equiv [Na+] 5hr-1kg-1
Oral diuretic activity [3]: 2.2 m equiv [Na+] 5hr-1kg-1

Cc1ccc(-c2noc3c(Cl)c(OCC(=O)O)ccc23)cc1
Oral diuretic activity [1]: 29.3 u equiv of [Na+] kg-1 hr-1
Oral diuretic activity [2]: 0.6 m equiv [Na+] 5hr-1kg-1
Oral diuretic activity [3]: 0.8 m equiv [Na+] 5hr-1kg-1

Cc1ccc(-c2noc3c(Cl)c(OCC(=O)O)ccc23)s1
Oral diuretic activity [1]: 122.4 u equiv of [Na+] kg-1 hr-1
Oral diuretic activity [2]: 0.5 m equiv [Na+] 5hr-1kg-1

O=C(O)COc1ccc2c(-c3ccc(F)cc3F)noc2c1Cl
Oral diuretic activity [1]: 41.7 u equiv of [Na+] kg-1 hr-1
Oral diuretic activity [2]: 0.9 m equiv [Na+] 5hr-1kg-1
Oral diuretic activity [3]: 0.7 m equiv [Na+] 5hr-1kg-1

O=C(O)COc1ccc2c(-c3cccc(F)c3)noc2c1Cl
Oral diuretic activity [1]: 50.6 u equiv of [Na+] kg-1 hr-1
Oral diuretic activity [2]: 0.81 m equiv [Na+] 5hr-1kg-1
Oral diuretic activity [3]: 0.75 m equiv [Na+] 5hr-1kg-1

Cc1ccsc1-c1noc2c(Cl)c(OCC(=O)O)ccc12
Oral diuretic activity [1]: 97.7 u equiv of [Na+] kg-1 hr-1
Oral diuretic activity [2]: 0.7 m equiv [Na+] 5hr-1kg-1

O=C(O)COc1c(Cl)c(Cl)c2c(-c3ccccc3F)noc2c1Cl
Oral diuretic activity [1]: 109 u equiv of [Na+] kg-1 hr-1
Oral diuretic activity [2]: 1.65 m equiv [Na+] 5hr-1kg-1
Oral diuretic activity [3]: 0.53 m equiv [Na+] 5hr-1kg-1

O=C(O)COc1ccc2c(-c3ccccc3)noc2c1Cl
Oral diuretic activity [1]: 47.5 u equiv of [Na+] kg-1 hr-1
Oral diuretic activity [2]: 1.7 m equiv [Na+] 5hr-1kg-1
Oral diuretic activity [3]: 0.8 m equiv [Na+] 5hr-1kg-1

O=C(O)COc1ccc2c(-c3ccccc3F)noc2c1Br [BROCRINAT]
Oral diuretic activity [4]: 1182.6 u equiv of [Na+] kg-1
Oral diuretic activity [1]: 1970.7 u equiv of [Na+] kg-1 hr-1
Oral diuretic activity [2]: 11.53 m equiv [Na+] 5hr-1kg-1
Oral diuretic activity [5]: 1083 u equiv of [Na+] kg-1
Oral diuretic activity [6]: 503.3 u equiv of [Na+] kg-1
Oral diuretic activity [7]: 106.8 u equiv of [Na+] kg-1
Oral diuretic activity [3]: 1.02 m equiv [Na+] 5hr-1kg-1
Oral diuretic activity [8]: 869 u equiv of [Na+] kg-1

O=C(O)COc1ccc(C(=O)c2cccs2)c(Cl)c1Cl [TICRYNAFEN]
Oral diuretic activity [9]: 21.2 u equiv of [Na+] kg-1
Oral diuretic activity [1]: 302.3 u equiv of [Na+] kg-1 hr-1
Oral diuretic activity [2]: 3.31 m equiv [Na+] 5hr-1kg-1
Oral diuretic activity [6]: 36.5 u equiv of [Na+] kg-1
Oral diuretic activity [7]: 127.5 u equiv of [Na+] kg-1
Oral diuretic activity [3]: 1.11 m equiv [Na+] 5hr-1kg-1
Oral diuretic activity [8]: 77.4 u equiv of [Na+] kg-1
